As usually defined, the IC50 is the concentration at which inhibition is half-maximal.

Converted amounts (≈) assume the structure as drawn.

This note sets out measurements from ChEMBL document CHEMBL4706708, “Improving the solubility of anti-proliferative thieno[2,3-b]quinoline-2-carboxamides” (Bioorg Med Chem, 2021).

For data set [1], the system named is MDA-MB-231. Put plainly: Antiproliferative activity against human MDA-MB-231 cells assessed as cell growth at 1 uM measured after 3 days by [3H]-thymidine incorporation assay relative to control. In kind it is functional. The note with it: MDA-MB-231, 72 h, time 3 day, read-out: Activity. In a few lines: (§1)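 HCT116 and MDA-MB-231 cells from ATCC, seeded at 3000 cells/well, exposed to inhibitor for three days; 0.04 µCi 3H-thymidine added per well 5 h before harvest onto glass fibre filters, incorporation counted by scintillation and expressed relative to untreated controls. Triplicate wells, at least two independent experiments. Single-point screen at 1 µM; IC50 determined from varying concentrations.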
Background: Incorporation of labelled thymidine or its analogues reports DNA synthesis.

Data set [2] can be described thus: Thermodynamic solubility of compound in water measured after 15 mins RP-HPLC analysis. In kind it is physicochemical. The note with it: read-out: Therm_solubility.
Data set [3] concerns HCT-116. Put plainly: Antiproliferative activity against human HCT-116 cells assessed as cell growth at 1 uM measured after 3 days by [3H]-thymidine incorporation assay relative to control. In kind it is functional. The settings on record: HCT-116, 72 h, time 3 day, read-out: Activity. The method in brief: as §1
The test system of data set [4] is MDA-MB-231. The data set can be described thus: Antiproliferative activity against human MDA-MB-231 cells assessed as cell growth inhibition measured after 3 days by [3H]-thymidine incorporation assay. In kind it is functional, cell-based. The method in brief: as §1
Data set [5] deals with HCT-116. The data set can be described thus: Antiproliferative activity against human HCT-116 cells assessed as cell growth inhibition measured after 3 days by [3H]-thymidine incorporation assay. In kind it is functional, cell-based. In a few lines: as §1
Data set [6] can be described thus: Stability in water measured after 15 mins RP-HPLC analysis. In kind it is physicochemical. The settings on record: buffer, 0.25 h.

In the case of `CC(=O)c1cc2c(N)c(C(=O)Nc3cccc4ccccc34)sc2nc1C`, the growth at 1 µM in data set [1] was found to be 13.6%; in data set [3] it was 7.8%. For the same compound, the solubility thermodynamic at 0.25 h in data set [2] amounted to 1.08 µg/mL (≈ 2.88 µM). In addition, the IC50 in data set [4] came to 633 nM; in data set [5], 591 nM.
In the same order, the values of `CC(=O)c1cc2c(N)c(C(=O)Nc3cccc(Br)c3C)sc2nc1C` are 11%, 4%, 1.15 µg/mL (≈ 2.75 µM), 219 nM and 183 nM.
In the same order, the values of `Cc1nc2sc(C(=O)Nc3cccc(Cl)c3C)c(N)c2cc1C(C)O` (stereo unspecified) are 11.7%, 2.2%, 2.41 µg/mL (≈ 6.41 µM), 76 nM and 72 nM.
In the same order, the values of `Cc1cccc(NC(=O)c2sc3nc4c(cc3c2N)CN(Cc2ccccc2)CC4)c1C` are 4%, 1.5%, 1.72 µg/mL (≈ 3.89 µM), 162 nM and 201 nM.
Regarding `Cc1c(Cl)cccc1NC(=O)c1sc2nc3c(cc2c1N)CN(C)CC3`, the Stabilty result in data set [6] is given as “Unstable”. Moreover, the growth at 1 µM in data set [1] worked out at 95.3%; in data set [3] it was 101%. Besides, the solubility thermodynamic at 0.25 h in data set [2] turned out to be 0.44 µg/mL (≈ 1.14 µM).
Regarding `Cc1nc2sc(C(=O)Nc3cccc4ccccc34)c(N)c2cc1C(C)O` (stereo unspecified), the growth at 1 µM in data set [1] is 9.9%; in data set [3], 1.7%. In data set [2], the solubility thermodynamic at 0.25 h is 2.21 µg/mL (≈ 5.85 µM). In addition, the IC50 in data set [4] stood at 81 nM; in data set [5], 171 nM.
For `Cc1c(Cl)cccc1NC(=O)c1sc2nc3c(cc2c1N)CN(Cc1ccccc1)CC3` the same measures were 4%, 2.3%, 0.77 µg/mL (≈ 1.66 µM), 150 nM and 193 nM.
With `CC(=O)c1cc2c(N)c(C(=O)Nc3cccc(Cl)c3C)sc2nc1C`, the results for the growth at 1 µM in data set [1] and in data set [3] were 13.7% and 10%, respectively. The solubility thermodynamic at 0.25 h in data set [2] stood at 1.63 µg/mL (≈ 4.36 µM). In addition, the IC50 stood at 636 nM in data set [4] and 573 nM in data set [5].
`Cc1c(NC(=O)c2sc3nc4c(cc3c2N)CN(Cc2ccccc2)CC4)cccc1C(F)(F)F`: the growth at 1 µM in data set [1] amounted to 61.5%; in data set [3] it was 69.7%. Also, the solubility thermodynamic at 0.25 h in data set [2] was determined as 1.31 µg/mL (≈ 2.64 µM). For the same compound, the IC50 in data set [4] and in data set [5] was above 1000 nM each time.
As for `Cc1c(Cl)cccc1NC(=O)c1sc2nc3c(cc2c1N)COCC3`, the Stabilty entry in data set [6] is recorded as “Unstable”. For the same compound, the figures for the growth at 1 µM in data set [1] and in data set [3] were 50.9% and 78.1%, respectively. Besides, the solubility thermodynamic at 0.25 h in data set [2] stood at 1.15 µg/mL (≈ 3.08 µM).
For `CC(=O)c1cc2c(N)c(C(=O)Nc3cccc(C)c3C)sc2nc1C`, the growth at 1 µM in data set [1] was determined as 8.9%; in data set [3] it was 2.1%. Moreover, the solubility thermodynamic at 0.25 h in data set [2] came out at 0.68 µg/mL (≈ 1.92 µM). The IC50 in data set [4] was 506 nM; in data set [5], 422 nM.
As for `CC(=O)c1cc2c(N)c(C(=O)Nc3cccc(Cl)c3)sc2nc1C`, the growth at 1 µM in data set [1] was found to be 102%; in data set [3], 101%. In addition, the solubility thermodynamic at 0.25 h in data set [2] is 1.52 µg/mL (≈ 4.22 µM).
In the case of `Cc1c(Br)cccc1NC(=O)c1sc2nc3c(cc2c1N)CN(Cc1ccccc1)CC3`, the growth at 1 µM in data set [1] was found to be 3.5%; in data set [3], 1%. The solubility thermodynamic at 0.25 h in data set [2] came to 0.61 µg/mL (≈ 1.2 µM). The IC50 in data set [4] is 122 nM; in data set [5] it was 151 nM.
Take `Cc1ccccc1NC(=O)c1sc2nc3c(cc2c1N)CN(Cc1ccccc1)CC3`: the growth at 1 µM in data set [1] was 109%; in data set [3] it was 96.4%. In data set [2], the solubility thermodynamic at 0.25 h was found to be 0.26 µg/mL (≈ 0.607 µM).
Regarding `Cc1nc2sc(C(=O)Nc3cccc4ncccc34)c(N)c2cc1C(C)O` (stereo unspecified), the growth at 1 µM came to 112% in data set [1] and 92% in data set [3]. Also, the solubility thermodynamic at 0.25 h in data set [2] is 0.89 µg/mL (≈ 2.35 µM).
For `Nc1c(C(=O)Nc2ccc3c(c2)OCCO3)sc2nc3c(cc12)C(=O)CCC3` the same measures were 102%, 76.2% and 0.32 µg/mL (≈ 0.809 µM).
In the case of `Nc1c(C(=O)Nc2cccc3ccccc23)sc2nc3c(cc12)CN(Cc1ccccc1)CC3`, the growth at 1 µM in data set [1] was found to be 19.3%; in data set [3], 4.7%. In data set [2], the solubility thermodynamic at 0.25 h was determined as 3.97 µg/mL (≈ 8.55 µM). The IC50 in data set [4] is 644 nM; in data set [5] it was 640 nM.
For the compound `CC(=O)c1cc2c(N)c(C(=O)Nc3ccnc4ccccc34)sc2nc1C`, in data set [6], the Stabilty entry was “Unstable”. The growth at 1 µM in data set [1] turned out to be 91.6%; in data set [3], 102%. In addition, in data set [2], the solubility thermodynamic at 0.25 h is 0.26 µg/mL (≈ 0.691 µM).
In the case of `CC(=O)c1cc2c(N)c(C(=O)Nc3cccc4c3OCCO4)sc2nc1C`, in data set [6], the Stabilty entry is listed as “Unstable”. In addition, the growth at 1 µM was 104% in data set [1] and 72.5% in data set [3]. Besides, in data set [2], the solubility thermodynamic at 0.25 h worked out at 0.26 µg/mL (≈ 0.678 µM).
`CC(=O)c1cc2c(N)c(C(=O)Nc3ccc4c(c3)OCCO4)sc2nc1C`: the growth at 1 µM in data set [1] turned out to be 103%; in data set [3], 104%. For the same compound, the solubility thermodynamic at 0.25 h in data set [2] amounted to 0.19 µg/mL (≈ 0.496 µM).
For `Nc1c(C(=O)Nc2cccc3cnccc23)sc2nc3c(cc12)C(=O)CCC3` the same measures were 107%, 103% and 1.67 µg/mL (≈ 4.3 µM).
For `CC(=O)c1cc2c(N)c(C(=O)Nc3ccncc3)sc2nc1C` the same measures were 97.2%, 103% and 0.45 µg/mL (≈ 1.38 µM).
For `CC(=O)c1cc2c(N)c(C(=O)Nc3cccc(F)c3C)sc2nc1C` the same measures were 114%, 103% and 0.35 µg/mL (≈ 0.979 µM).
`Cc1nc2sc(C(=O)Nc3ccc4c(c3)OCCO4)c(N)c2cc1C(C)O` (stereo unspecified): the growth at 1 µM in data set [1] worked out at 105%; in data set [3] it was 94.9%. In addition, the solubility thermodynamic at 0.25 h in data set [2] came to 0.27 µg/mL (≈ 0.7 µM).
For `COc1ccc(NC(=O)c2sc3nc4c(cc3c2N)COCC4)cc1` the same measures were 83.9%, 80.1% and 3.19 µg/mL (≈ 8.98 µM).
In the same order, the values of `CC(=O)c1cc2c(N)c(C(=O)Nc3cccc4ccncc34)sc2nc1C` are 101%, 108% and 1.06 µg/mL (≈ 2.82 µM).
For `COc1cccc(NC(=O)c2sc3nc4c(cc3c2N)CN(Cc2ccccc2)CC4)c1C` the same measures were 106%, 101% and 1.89 µg/mL (≈ 4.12 µM).
Take `CC(=O)c1cc2c(N)c(C(=O)Nc3cncc4ccccc34)sc2nc1C`: the growth at 1 µM in data set [1] amounted to 105%; in data set [3] it was 96.2%. Further, the solubility thermodynamic at 0.25 h in data set [2] was found to be 0.09 µg/mL (≈ 0.239 µM).
In the same order, the values of `Nc1c(C(=O)Nc2ccccc2)sc2nc3c(cc12)CN(C(=O)OCc1ccccc1)CC3` are 17.5%, 3.1% and 1.93 µg/mL (≈ 4.21 µM).
For `CC(=O)c1cc2c(N)c(C(=O)Nc3ccccc3)sc2nc1C` the same measures were 120%, 109% and 3 µg/mL (≈ 9.22 µM).
